According to ChEMBL document CHEMBL3286351, “Antibacterial evaluation of structurally amphipathic, membrane active small cationic peptidomimetics: synthesized by incorporating 3-amino benzoic acid as peptidomimetic element” (Eur J Med Chem, 2014):
Values after ≈ are worked out from the molar mass of the structure shown. Where a SMILES comes first, the peptide text is derived from it. [ ]: non-standard residue; d: D form. 3Abz = Nc1cccc(C(=O)O)c1; Orn = NCCC[CH](N)C(=O)O

How the values were obtained:
[1] = system: Staphylococcus epidermidis; assay: Antibacterial activity against methicillin-resistant Staphylococcus epidermidis ATCC 51625 assessed as growth inhibition after 18 hrs by CLSI microdilution broth assay; format: functional; conditions: ATCC 51625, 18 h
Outline: (§1)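 Modified CLSI broth microdilution in Mueller-Hinton broth. Wells held 90 µL of about 2 × 10^5 CFU/mL inoculum plus 10 µL of serially diluted peptidomimetic, range 0.7-100 µg/mL. Plates were incubated overnight with agitation at 37 °C and absorbance read at 600 nm after 18 h. Controls: inoculum without compound, and uninoculated broth. Run in triplicate.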

[2] = Induction of hemolysis in human RBC assessed as hemoglobin release after 1 hr by microtiter plate reader analysis; format: cell-based, Erythrocyte; conditions: for HC10: erythrocyte, 1 h; for HC50 at 1 h: red blood cells
Outline: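 Freshly isolated human RBCs washed three times in PBS (35 mM phosphate, 150 mM NaCl, pH 7.2) and used as a 4% (v/v) suspension. Mixed 1:1 with twofold serial dilutions of compound, incubated 1 h at 37 °C without agitation, then centrifuged. Supernatant A540 read. PBS defined 0% and 1% Triton X-100 defined 100% lysis; HC50 and HC10 derived.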

[3] = Selectivity ratio of HC50 for hemolysis in human RBC to MIC for Staphylococcus aureus
HaCaT [4] = assay: Cytotoxicity against human HaCaT cells assessed as decrease in cell viability after 24 hrs by MTT assay; format: cell-based
Outline: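 HaCaT keratinocytes grown as a monolayer in DMEM with 10% FBS and penicillin/streptomycin, 37 °C, 5% CO2. Seeded 24 h, then exposed to compound for 24 h. MTT (5 mg/mL stock in PBS) added for 4 h; formazan dissolved in isopropanol and read at 570 nm. Growth inhibition calculated relative to medium-only controls. Two independent experiments in triplicate.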

HaCaT [5] = assay: Cytotoxicity against human HaCaT cells at 100 to 500 ug/ml after 24 hrs by LDH release assay; format: cell-based
Outline: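 HaCaT cells (DMEM with 10% FBS, 37 °C, 5% CO2) seeded for 24 h, then treated with varying concentrations for 24 h. LDH measured at 490 nm in both supernatant and trypsinized cell lysate with a non-radioactive kit. % release = supernatant/(supernatant + lysate) × 100. Two independent experiments in triplicate.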

[6] = (§2) Stability in human plasma assessed as compound degradation after 24 hrs by RP-HPLC analysis; format: ADME, cell-free; conditions: read-out: Drug degradation
Outline: (§3)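 Compound (1 mg/mL stock in water; 50 µL) added to 1 mL fresh heparinized human plasma and held at 37 °C. Samples taken at 30 min, 1, 2, 6, 12 and 24 h. Proteins precipitated with 95% ethanol, cooled at 4 °C for 15 min and centrifuged at 18,000 g. Supernatant analyzed by RP-HPLC with UV detection at 280 nm.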

[7] = Stability in human plasma assessed as compound degradation after 30 mins by RP-HPLC analysis; format: ADME, cell-free; conditions: read-out: Drug degradation; outline: as §3
Plasma [8] = assay: Stability in human plasma assessed as compound degradation after 12 hrs by RP-HPLC analysis; format: ADME, cell-free; outline: as §3
trypsin = assay: Proteolytic stability assessed as trypsin (unknown origin)-mediated compound degradation by measuring compound remaining after 4 days by RP-HPLC analysis; format: ADME; conditions: human, trypsin; read-out: Stability
Outline: (§4)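 Compound at 1 mg/mL in 0.1 M NH4HCO3 (pH 8.2) combined with trypsin or α-chymotrypsin solution (1 mg enzyme per 50 mL of the same buffer) at 37 °C. Aliquots taken over time and quenched with 10% formic acid. Remaining compound quantified by C18 RP-HPLC. An enzyme-free control was run for each test.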

alpha chymotrypsin = assay: Proteolytic stability assessed as alpha chymotrypsin (unknown origin)-mediated compound degradation by measuring compound remaining after 4 days by RP-HPLC analysis; format: ADME; conditions: human, read-out: Stability; outline: as §4
[9] = Retention time of the compound by HPLC analysis; format: physicochemical
Outline: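 Analytical RP-HPLC on a C18 column (5 µm, 4.6 × 250 mm) at room temperature. Run a linear gradient of 0.5-60% acetonitrile containing 0.05% TFA against water containing 0.05% TFA at 0.5 mL/min.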

Escherichia coli = assay: Antibacterial activity against Escherichia coli MTCC 723 assessed as growth inhibition after 18 hrs by CLSI microdilution broth assay; format: functional; conditions: MTCC 723, 18 h
Pseudomonas aeruginosa = assay: Antibacterial activity against Pseudomonas aeruginosa MTCC 2295 assessed as growth inhibition after 18 hrs by CLSI microdilution broth assay; format: functional; conditions: MTCC 2295, 18 h
Staphylococcus aureus [10] = assay: Antibacterial activity against Staphylococcus aureus MTCC 3160 assessed as growth inhibition after 18 hrs by CLSI microdilution broth assay; format: functional; conditions: MTCC 3160, 18 h
Bacillus subtilis = assay: Antibacterial activity against Bacillus subtilis MTCC 2763 assessed as growth inhibition after 18 hrs by CLSI microdilution broth assay; format: functional; conditions: MTCC 2763, 18 h
Staphylococcus aureus [11] = assay: Antibacterial activity against methicillin-resistant Staphylococcus aureus ATCC BAA-1720 assessed as growth inhibition after 18 hrs by CLSI microdilution broth assay; format: functional; conditions: ATCC BAA-1720, 18 h; outline: as §1
Plasma [12] = assay: as §2; format: ADME, cell-free; conditions: 24 h; outline: as §3

SMILES | MIC [1] | HC10 [2] | HC50 at 1 h [2] | Selectivity ratio [3] | Activity (HaCaT [4]) | Activity (HaCaT [5]) | metabolised at 24 h [6] | metabolised at 0.5 h [7] | Stability (Plasma [8]) | remaining at 96 h (trypsin) | remaining at 96 h (alpha chymotrypsin) | Retention_time [9] | MIC (Escherichia coli) | MIC (Pseudomonas aeruginosa) | MIC (Staphylococcus aureus [10]) | MIC (Bacillus subtilis) | MIC (Staphylococcus aureus [11]) | Stability (Plasma [12])
N=C(N)NCCCC(NC(=O)C(Cc1c[nH]c2ccccc12)NC(=O)C(Cc1c[nH]c2ccccc12)NC(=O)C(CCCNC(=N)N)NC(=O)C(N)Cc1c[nH]c2ccccc12)C(N)=O (stereo not drawn) (H-WRWWR-NH2; configuration not given here) | 20 µg/mL (≈ 22.5 µM) | 60 µg/mL | 200 µg/mL | 13.3 | Dose-dependent effect | Toxic | 18% | 5.31% | Stable | 21% | 44% | 30.604 min | 40 µg/mL (≈ 45 µM) | 70 µg/mL (≈ 78.8 µM) | 15 µg/mL (≈ 16.9 µM) | 50 µg/mL (≈ 56.3 µM) | 17.5 µg/mL (≈ 19.7 µM) | –
N=C(N)NCCCC(NC(=O)C(Cc1c[nH]c2ccccc12)NC(=O)c1cccc(NC(=O)C(CCCNC(=N)N)NC(=O)C(N)Cc2c[nH]c3ccccc23)c1)C(N)=O (stereo not drawn) (H-WR[3Abz]WR-NH2; configuration not given here) | 75 µg/mL (≈ 91.4 µM) | 220 µg/mL | 400 µg/mL | 6.66 | – | – | – | – | – | – | – | 24.982 min | 150 µg/mL (≈ 183 µM) | 120 µg/mL (≈ 146 µM) | 60 µg/mL (≈ 73.1 µM) | 75 µg/mL (≈ 91.4 µM) | 50 µg/mL (≈ 60.9 µM) | –
N=C(N)NCCCC(NC(=O)C(CCCNC(=N)N)NC(=O)c1cccc(NC(=O)C(CCCNC(=N)N)NC(=O)C(Cc2c[nH]c3ccccc23)NC(=O)C(N)Cc2c[nH]c3ccccc23)c1)C(N)=O (stereo not drawn) (H-WWR[3Abz]RR-NH2; configuration not given here) | 50 µg/mL (≈ 51.2 µM) | 200 µg/mL | 380 µg/mL | 7.6 | – | – | – | – | – | – | – | 27.34 min | 75 µg/mL (≈ 76.8 µM) | 100 µg/mL (≈ 102 µM) | 50 µg/mL (≈ 51.2 µM) | 70 µg/mL (≈ 71.6 µM) | 50 µg/mL (≈ 51.2 µM) | –
N=C(N)NCCCC(NC(=O)c1cccc(NC(=O)C(Cc2c[nH]c3ccccc23)NC(=O)C(N)Cc2c[nH]c3ccccc23)c1)C(N)=O (stereo not drawn) (H-WW[3Abz]R-NH2; configuration not given here) | > 200 µg/mL | 100 µg/mL | 240 µg/mL | 2 | – | – | – | – | – | – | – | 28.661 min | 150 µg/mL (≈ 226 µM) | 170 µg/mL (≈ 256 µM) | 120 µg/mL (≈ 181 µM) | 150 µg/mL (≈ 226 µM) | 200 µg/mL (≈ 301 µM) | –
N=C(N)NCCCC(NC(=O)C(CCCNC(=N)N)NC(=O)c1cccc(NC(=O)C(Cc2c[nH]c3ccccc23)NC(=O)C(N)Cc2c[nH]c3ccccc23)c1)C(N)=O (stereo not drawn) (H-WW[3Abz]RR-NH2; configuration not given here) | 75 µg/mL (≈ 91.4 µM) | 150 µg/mL | 400 µg/mL | 8 | – | – | – | – | – | – | – | 25.377 min | 120 µg/mL (≈ 146 µM) | 125 µg/mL (≈ 152 µM) | 50 µg/mL (≈ 60.9 µM) | 70 µg/mL (≈ 85.3 µM) | 50 µg/mL (≈ 60.9 µM) | –
NCCCC(NC(=O)C(Cc1c[nH]c2ccccc12)NC(=O)C(Cc1c[nH]c2ccccc12)NC(=O)C(CCCN)NC(=O)C(N)Cc1c[nH]c2ccccc12)C(N)=O (stereo not drawn) (H-W[Orn]WW[Orn]-NH2; configuration not given here) | 70 µg/mL (≈ 87.1 µM) | 65 µg/mL | 225 µg/mL | 4.5 | Dose-dependent effect | Toxic | – | 4.72% | – | 82% | 44% | 28.309 min | 70 µg/mL (≈ 87.1 µM) | 150 µg/mL (≈ 187 µM) | 50 µg/mL (≈ 62.2 µM) | 120 µg/mL (≈ 149 µM) | 50 µg/mL (≈ 62.2 µM) | Stable
NCCCC(NC(=O)C(CCCN)NC(=O)c1cccc(NC(=O)C(Cc2c[nH]c3ccccc23)NC(=O)C(CCCN)NC(=O)C(N)Cc2c[nH]c3ccccc23)c1)C(N)=O (stereo not drawn) (H-W[Orn]W[3Abz][Orn][Orn]-NH2; configuration not given here) | 20 µg/mL (≈ 23.5 µM) | 175 µg/mL | 450 µg/mL | 18 | – | – | – | – | – | – | – | 24.782 min | 70 µg/mL (≈ 82.3 µM) | 75 µg/mL (≈ 88.1 µM) | 25 µg/mL (≈ 29.4 µM) | 40 µg/mL (≈ 47 µM) | 25 µg/mL (≈ 29.4 µM) | –
NCCCC(NC(=O)C(Cc1c[nH]c2ccccc12)NC(=O)c1cccc(NC(=O)C(CCCN)NC(=O)C(CCCN)NC(=O)C(N)Cc2c[nH]c3ccccc23)c1)C(N)=O (stereo not drawn) (H-W[Orn][Orn][3Abz]W[Orn]-NH2; configuration not given here) | 40 µg/mL (≈ 47 µM) | 170 µg/mL | 500 µg/mL | 12.5 | – | – | – | – | – | – | – | 24.193 min | 75 µg/mL (≈ 88.1 µM) | 100 µg/mL (≈ 118 µM) | 40 µg/mL (≈ 47 µM) | 75 µg/mL (≈ 88.1 µM) | 50 µg/mL (≈ 58.8 µM) | –
NCCCC(N)C(=O)NC(Cc1c[nH]c2ccccc12)C(=O)NC(Cc1c[nH]c2ccccc12)C(=O)Nc1cccc(C(=O)NC(CCCN)C(=O)NC(CCCN)C(N)=O)c1 (stereo not drawn) (H-[Orn]WW[3Abz][Orn][Orn]-NH2; configuration not given here) | 50 µg/mL (≈ 58.8 µM) | 150 µg/mL | 440 µg/mL | 8.8 | – | – | – | – | – | – | – | 23.979 min | 100 µg/mL (≈ 118 µM) | 100 µg/mL (≈ 118 µM) | 50 µg/mL (≈ 58.8 µM) | 100 µg/mL (≈ 118 µM) | 50 µg/mL (≈ 58.8 µM) | –
NCCCC(N)C(=O)NC(Cc1c[nH]c2ccccc12)C(=O)Nc1cccc(C(=O)NC(Cc2c[nH]c3ccccc23)C(=O)NC(CCCN)C(N)=O)c1 (stereo not drawn) (H-[Orn]W[3Abz]W[Orn]-NH2; configuration not given here) | 15 µg/mL (≈ 20.4 µM) | 190 µg/mL | > 500 µg/mL | > 28.6 | – | – | – | – | – | – | – | 24.231 min | 50 µg/mL (≈ 67.9 µM) | 40 µg/mL (≈ 54.3 µM) | 17.5 µg/mL (≈ 23.7 µM) | 50 µg/mL (≈ 67.9 µM) | 20 µg/mL (≈ 27.1 µM) | –
NCCCC(N)C(=O)NC(CCCN)C(=O)NC(Cc1c[nH]c2ccccc12)C(=O)NC(Cc1c[nH]c2ccccc12)C(=O)NC(CCCN)C(N)=O (stereo not drawn) (H-[Orn][Orn]WW[Orn]-NH2; configuration not given here) | 100 µg/mL (≈ 137 µM) | 100 µg/mL | 310 µg/mL | 4.42 | – | – | – | – | – | – | – | 26.672 min | 120 µg/mL (≈ 164 µM) | 150 µg/mL (≈ 205 µM) | 70 µg/mL (≈ 95.6 µM) | 100 µg/mL (≈ 137 µM) | 100 µg/mL (≈ 137 µM) | –
NCCCC(N)C(=O)NC(CCCN)C(=O)NC(Cc1c[nH]c2ccccc12)C(=O)Nc1cccc(C(=O)NC(Cc2c[nH]c3ccccc23)C(=O)NC(CCCN)C(N)=O)c1 (stereo not drawn) (H-[Orn][Orn]W[3Abz]W[Orn]-NH2; configuration not given here) | 12.5 µg/mL (≈ 14.7 µM) | 120 µg/mL | 450 µg/mL | 60 | – | – | – | – | – | – | – | 24.231 min | 40 µg/mL (≈ 47 µM) | 50 µg/mL (≈ 58.8 µM) | 7.5 µg/mL (≈ 8.81 µM) | 40 µg/mL (≈ 47 µM) | 10.2 µg/mL (≈ 12 µM) | –
